Converted amounts (≈) assume the structure as drawn. The source made the active and inactive calls. The rule behind the calls is not given here.
Tests used:
[1] = system: Enterococcus faecium; assay: Antibacterial activity against Enterococcus faecium ATCC 19434; assay type: functional
Summary of the method: (§1)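 Incubation 24/48 h at 37 °C. MIC read as the lowest concentration inhibiting growth. MBC determined by transferring 10 μL from wells onto blood agar, taken as the lowest concentration with no visible growth.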

[2] = system: Staphylococcus aureus; assay: Antibacterial activity against methicillin-sensitive Staphylococcus aureus ATCC 29213; assay type: functional; summary of the method: as §1
[3] = system: Enterococcus faecium; assay: Antibacterial activity against vancomycin-resistant Enterococcus faecium SR7917; assay type: functional
[4] = system: Enterococcus faecalis; assay: Antibacterial activity against Enterococcus faecalis ATCC 29212; assay type: functional
[5] = system: Enterococcus faecalis; assay: Antibacterial activity against vancomycin-resistant Enterococcus faecalis SR7914; assay type: functional
[6] = system: Staphylococcus aureus; assay: Antibacterial activity against methicillin-resistant Staphylococcus aureus SR3637; assay type: functional
[7] = system: Escherichia coli; assay: Antibacterial activity against permeabilized Escherichia coli DH5[alpha] assessed as log reduction of colony forming unit at 10 uM; assay type: functional, organism-based
Summary of the method: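 Competent (permeabilized) E. coli DH5α cells were mixed with 5 ng pUC18 (ampR) and serially diluted compound or buffer only. Steps: 30 min on ice, heat shock at 42 °C for 90 s, 5 min on ice, then LB without antibiotic for 1 h at 37 °C with shaking. Plated on LB agarose with ampicillin 100 μg/mL overnight at 37 °C. Colonies counted against the no-compound control.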

[8] = system: Streptococcus agalactiae; assay: Antibacterial activity against Streptococcus agalactiae after 24 to 48 hrs by microdilution method; assay type: functional; summary of the method: as §1
[9] = system: Enterococcus faecalis; assay: Antibacterial activity against Enterococcus faecalis CCM 4224 after 24 to 48 hrs by microdilution method; assay type: functional; summary of the method: as §1
[10] = system: Bacillus subtilis; assay: Antibacterial activity against Bacillus subtilis after 24 to 48 hrs by microdilution method; assay type: functional; summary of the method: as §1
[11] = system: Staphylococcus aureus; assay: Antibacterial activity against Staphylococcus aureus CCM 4223 after 24 to 48 hrs by microdilution method; assay type: functional; summary of the method: as §1
[12] = system: Staphylococcus epidermidis; assay: Antibacterial activity against methicillin-resistant Staphylococcus epidermidis 8700/B after 24 to 48 hrs by microdilution method; assay type: functional
Summary of the method: (§2)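 Broth microdilution MIC on clinical isolates from Teaching Hospital Olomouc, stored at −80 °C. Compounds were serially diluted in brain heart infusion broth over 200–1.56 μg/mL (sometimes extended to 0.78 μg/mL), with an inoculum of 10⁵⁻⁶ CFU/ml per well. Plates were incubated at 37 °C and read at 24/48 h. MIC was taken as the lowest concentration inhibiting growth.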

[13] = Induction of apoptosis in human Erythroid progenitor cells assessed as caspase 3/7 activation after 4 hrs by Caspase-Glo 3/7 assay
Summary of the method: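 Cord-blood-derived human erythroid progenitor cells plated at 25000 cells/well and exposed to compound prediluted in medium. Caspase 3/7 activation read by Caspase-Glo 3/7 luminescence 4 h after addition, normalized to untreated control cells set as 100%.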

[14] = system: Escherichia coli; assay: Antibacterial activity against Escherichia coli after 24 to 48 hrs by microdilution method; assay type: functional; summary of the method: as §1
[15] = Cytotoxicity against human Erythroid progenitor cells assessed as cell viability after 48 hrs by CellTiter-blue assay; assay type: cell-based
Summary of the method: (§3)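 Normal human erythroid progenitor cells, expanded from umbilical cord blood, plated at 25000 cells/well immediately before compound addition (added as a 5× predilution in culture medium). Viability by CellTiter-Blue fluorescence 48 h after addition, normalized to untreated cells set as 100%.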

[16] = system: Enterococcus faecium; assay: Antibacterial activity against vancomycin-resistant Enterococcus faecium VanA419/ana after 24 to 48 hrs by microdilution method; assay type: functional; summary of the method: as §2
[17] = Cytotoxicity against human Erythroid progenitor cells assessed as maximum safe concentration after 48 hrs by CellTiter-blue assay; assay type: cell-based; settings: read-out: Activity; summary of the method: as §3
[18] = system: Pseudomonas aeruginosa; assay: Antibacterial activity against Pseudomonas aeruginosa after 24 to 48 hrs by microdilution method; assay type: functional; summary of the method: as §1
[19] = system: Bacillus subtilis; assay: Inhibition of Bacillus subtilis RNA polymerase using [alpha-32P]-UTP at 1 mM pretreated for 5 mins measured after 15 mins by electrophoresis analysis
Summary of the method: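 Reconstituted B. subtilis RNAP σA holoenzyme (6 nM) with supercoiled pLK7 template carrying the rrnB P1 promoter (4 ng/μL). Nucleotides: ATP/CTP/GTP 200 μM, UTP 10 μM plus 2 μM [α-³²P]-UTP. Compound at 1 mM; 5 min preincubation at 30 °C, started with RNAP, stopped after 15 min with formamide/EDTA.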

[20] = system: Staphylococcus haemolyticus; assay: Antibacterial activity against fluoroquinolone-resistant Staphylococcus haemolyticus 16568 after 24 to 48 hrs by microdilution method; assay type: functional; summary of the method: as §2
[21] = system: Staphylococcus aureus; assay: Antibacterial activity against methicillin-resistant Staphylococcus aureus 4591 after 24 to 48 hrs by microdilution method; assay type: functional; summary of the method: as §2

MIC [8] | SMILES | MIC [1] | MIC [2] | MIC [3] | MIC [4] | MIC [5] | MIC [6] | MIC [9] | MIC [10] | Activity [13] | MIC [14] | IC50 [15] | MNTC at 48 h [17] | MIC [18] | further results
– | CCCCCCCCCCCCCCC[C@H](NC[C@@H](NC(=O)N[C@H](C(=O)O)C(C)C)[C@@H]1CCNC(=N)N1)C(=O)NCCCN[C@H](C(=O)O)[C@H](O[C@@H]1O[C@H](CN)[C@@H](O)[C@H]1O)[C@H]1O[C@@H](n2ccc(=O)[nH]c2=O)[C@H](O)[C@@H]1O | 4 µg/mL (≈ 3.79 µM) | 2 µg/mL (≈ 1.89 µM) | 2 µg/mL (≈ 1.89 µM) | 4 µg/mL (≈ 3.79 µM) | 4 µg/mL (≈ 3.79 µM) | 4 µg/mL (≈ 3.79 µM) | – | – | – | – | – | – | – | –
– | CCCCCCCCCCCCCCCCOP(=O)(CCN1C[C@@H](O)[C@H](O)C1)OC[C@H]1O[C@@H](n2ccc(=O)[nH]c2=O)[C@H](O)[C@@H]1O (mixture of isomers) | – | – | – | – | – | – | – | – | – | – | – | – | – | Activity [7]: Active
2 µg/mL (≈ 6.19 µM) | O=C(N[C@H](CO)[C@H](O)c1ccc([N+](=O)[O-])cc1)C(Cl)Cl [CHLORAMPHENICOL] | – | – | – | – | – | – | – | – | – | – | – | – | – | –
– | CCCCCCCCCCCCCCCCOP(=O)(CCN1C[C@@H](O)[C@H](O)C1)OC[C@H]1O[C@@H](n2ccc(=O)[nH]c2=O)[C@H](O)[C@@H]1O (single isomer, unassigned; diastereomer 2) | – | – | – | – | – | – | – | – | – | – | – | – | – | Activity [9]: Active; Activity [8]: Active; Activity [10]: Active; Activity [11]: Active
6.25 µg/mL (≈ 8.52 µM) | CCCCCCCCCCCCCCCCOCCCOP(=O)(CCN1C[C@H](O)C[C@@H](O)C1)OC[C@H]1O[C@@H](n2ccc(=O)[nH]c2=O)[C@H](O)[C@@H]1O (some centres undefined) | – | – | – | – | – | – | 200 µg/mL (≈ 273 µM) | 100 µg/mL (≈ 136 µM) | Non-toxic | > 200 µg/mL | 53 µg/mL (≈ 72.2 µM) | 31.2 µg/mL | > 200 µg/mL | inhibition [19]: inactive
– | CC(C)C[C@@H](NC[C@@H](NC(=O)N[C@H](C(=O)O)C(C)C)[C@@H]1CCNC(=N)N1)C(=O)NCCCN[C@H](C(=O)O)[C@H](O[C@@H]1O[C@H](CN)[C@@H](O)[C@H]1O)[C@H]1O[C@@H](n2ccc(=O)[nH]c2=O)[C@H](O)[C@@H]1O | > 64 µg/mL | > 64 µg/mL | > 64 µg/mL | > 64 µg/mL | > 64 µg/mL | > 64 µg/mL | – | – | – | – | – | – | – | –
– | CCCCCCCCCCCCCCC[C@@H](NC[C@@H](NC(=O)N[C@H](C(=O)O)C(C)C)[C@@H]1CCNC(=N)N1)C(=O)NCCCN[C@H](C(=O)O)[C@H](O[C@@H]1O[C@H](CN)[C@@H](O)[C@H]1O)[C@H]1O[C@@H](n2ccc(=O)[nH]c2=O)[C@H](O)[C@@H]1O | 0.5 µg/mL (≈ 0.473 µM) | 2 µg/mL (≈ 1.89 µM) | 0.25 µg/mL (≈ 0.237 µM) | 2 µg/mL (≈ 1.89 µM) | 4 µg/mL (≈ 3.79 µM) | 4 µg/mL (≈ 3.79 µM) | – | – | – | – | – | – | – | –
1 µg/mL (≈ 2.25 µM) | CN(C)[C@@H]1C(O)=C(C(N)=O)C(=O)[C@@]2(O)C(O)=C3C(=O)c4c(O)cccc4[C@@](C)(O)[C@H]3C[C@@H]12 [TETRACYCLINE] | – | – | – | – | – | – | – | 2 µg/mL (≈ 4.5 µM) | – | – | – | – | – | –

SMILES | MIC [8] | MIC [1] | MIC [2] | MIC [3] | MIC [4] | MIC [5] | MIC [6] | MIC [9] | MIC [10] | Activity [13] | MIC [14] | IC50 [15] | MNTC at 48 h [17] | MIC [18] | further results
CCCCCCCCCCCCCCCCOP(=O)(CCN1C[C@H](O)C[C@H]1CO)OC[C@H]1O[C@@H](n2ccc(=O)[nH]c2=O)[C@H](O)[C@@H]1O (some centres undefined) | 3.13 µg/mL (≈ 4.63 µM) | – | – | – | – | – | – | 6.25 µg/mL (≈ 9.25 µM) | 3.13 µg/mL (≈ 4.63 µM) | Non-toxic | > 200 µg/mL | 116 µg/mL (≈ 172 µM) | 62.5 µg/mL | > 200 µg/mL | MIC [12]: 6.25 µg/mL (≈ 9.25 µM); MIC [11]: 100 µg/mL (≈ 148 µM); MIC [16]: 6.25 µg/mL (≈ 9.25 µM)
CCCCCCCCCCCCCCOP(=O)(CCN1C[C@@H](O)[C@H](O)C1)OC[C@H]1O[C@@H](n2ccc(=O)[nH]c2=O)[C@H](O)[C@@H]1O (some centres undefined) | 6.25 µg/mL (≈ 9.86 µM) | – | – | – | – | – | – | 12.5 µg/mL (≈ 19.7 µM) | 6.25 µg/mL (≈ 9.86 µM) | Non-toxic | > 200 µg/mL | 58 µg/mL (≈ 91.5 µM) | 31.2 µg/mL | > 200 µg/mL | MIC [20]: 12.5 µg/mL (≈ 19.7 µM); MIC [12]: 12.5 µg/mL (≈ 19.7 µM); MIC [11]: 12.5 µg/mL (≈ 19.7 µM); MIC [16]: 12.5 µg/mL (≈ 19.7 µM); MIC [21]: 25 µg/mL (≈ 39.4 µM)

Source: ChEMBL document CHEMBL1921744, “Lipophosphonoxins: new modular molecular structures with significant antibacterial properties” (J Med Chem, 2011)
